Results on 13 molecules are retold here after publication PMC9260860 (Biochemistry, 2021).

Data set [1] deals with T1, HpMTAN (Helicobacter pylori, UniProt Q9ZMY2).
T1 sequence (Q9ZMY2 1-230): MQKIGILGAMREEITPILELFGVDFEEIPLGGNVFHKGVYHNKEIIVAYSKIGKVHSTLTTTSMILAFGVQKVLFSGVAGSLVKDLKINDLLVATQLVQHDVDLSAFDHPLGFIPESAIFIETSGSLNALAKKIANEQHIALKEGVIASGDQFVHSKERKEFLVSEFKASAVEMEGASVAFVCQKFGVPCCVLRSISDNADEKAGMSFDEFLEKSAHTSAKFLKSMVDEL
It is filed as biochemical.

In data set [2] the target is human adenosine deaminase (HsADA). The following applies: cited from earlier work.
Data set [3] addresses HpAFLDA (Helicobacter pylori, UniProt Q9ZMG8). Briefly: HpAFLDA inhibition assay. It is filed as biochemical, H. pylori strain J99.
Data set [4] has as its system H. pylori J99. Kind of data set: Inhibition of H. pylori growth in liquid culture. It is filed as cell-based, Helicobacter pylori.
The target in data set [5] is T1, HpMTAN. Briefly: AFL and FL hydrolysis by HpMTAN. The format is biochemical.
Data set [6] relates to Sav2595, Acel0264, Dr0824, Nis0429. The following applies: four enzymes, 30 °C; cited from earlier work.
Data set [7] concerns H. pylori. Kind of data set: Metabolite supplementation of the growth medium, effect on H. pylori cell growth. It is filed as cell-based, Helicobacter pylori.
Data set [8] concerns H. pylori cells. Kind of data set: Metabolism of AFL and FL by live H. pylori cell mixtures. The format is cell-based, Helicobacter pylori. The following applies: ~10^8 cells in PBS pH 7.0. An outline of the steps: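 Live cells were taken from overnight cultures and washed twice with PBS. Incubations were started by adding 25 μM AFL or FL to ~10^8 cells in PBS (pH 7.0). Metabolites were extracted with ice-cold acetonitrile/methanol/water (40:40:20) containing 0.1 M formic acid and a deuterated SAM internal standard. Extracts were dried, redissolved in water, and quantified by reversed-phase LC-MS/MS (ESI−, MRM).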

Data set [9] addresses T2, HpAFLDA (jhp0252) (Helicobacter pylori, UniProt Q9ZMG8).
T2 sequence (Q9ZMG8 1-409): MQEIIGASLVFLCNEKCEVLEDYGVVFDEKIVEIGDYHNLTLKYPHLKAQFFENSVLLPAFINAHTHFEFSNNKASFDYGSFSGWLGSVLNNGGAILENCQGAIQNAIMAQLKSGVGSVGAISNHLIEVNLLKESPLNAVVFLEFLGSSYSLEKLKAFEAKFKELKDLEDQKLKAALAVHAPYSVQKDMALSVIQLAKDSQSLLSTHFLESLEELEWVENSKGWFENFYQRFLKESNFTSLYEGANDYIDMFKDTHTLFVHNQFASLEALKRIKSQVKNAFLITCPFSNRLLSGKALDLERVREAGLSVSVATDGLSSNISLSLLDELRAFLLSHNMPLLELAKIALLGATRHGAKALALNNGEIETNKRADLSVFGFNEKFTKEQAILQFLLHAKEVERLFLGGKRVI
Briefly: Enzymatic assay for HpAFLDA deaminase activity. The following applies: for fold difference of kcat/Km between AFL and adenosine: HpAFLDA, AFL greater than adenosine. The format is biochemical, H. pylori strain J99.

The subject of data set [10] is H. pylori cells. The format is cell-based, Helicobacter pylori.
Substrate in data set [11]: Nc1ncnc2c1ncn2[C@@H]1O[C@H](CO)[C@@H](O)[C@H]1O
Kind of data set: Enzymatic assay for HpAFLDA deaminase activity. It is filed as biochemical, H. pylori strain J99. The following applies: other: deamination by HpAFLDA, 50 mM HEPES pH 7.0, 25 °C.

Substrate in data set [12]: Nc1ncnc2c1ncn2[C@@H]1O[C@H](CCC(=O)c2cccc(C(=O)O)c2)[C@@H](O)[C@H]1O
Briefly: Enzymatic assay for HpAFLDA deaminase activity. It is filed as biochemical, H. pylori strain J99. The following applies: other: deamination by HpAFLDA, 50 mM HEPES pH 7.0, 25 °C.

Substrate in data set [13]: C[C@H]1O[C@@H](n2cnc3c(N)ncnc32)[C@H](O)[C@@H]1O
Briefly: Enzymatic assay for HpAFLDA deaminase activity. The format is biochemical, H. pylori strain J99. The following applies: other: deamination by HpAFLDA, 50 mM HEPES pH 7.0, 25 °C.

Substrate in data set [14]: Nc1ncnc2c1ncn2[C@@H]1O[C@H](CCC(=O)c2cccc(C(=O)O)c2)[C@@H](O)[C@H]1O
Kind of data set: AFL and FL hydrolysis by HpMTAN. The following applies: other: hydrolysis by HpMTAN, 50 mM HEPES pH 7.0. It is filed as biochemical, Helicobacter pylori.

[15] abbreviates: deamination by HpAFLDA, 50 mM HEPES pH 7.0, 25 °C.

5′-methylthioadenosine [MTA]: in data set [1], the “catalytic efficiency of MTA hydrolysis relative to AFL hydrolysis” value was more than 100 fold.
In general, Ki refers to the dissociation constant of the complex between target and ligand, obtained from inhibition or displacement. A lower Ki goes with a stronger hold on the target. Turning to `OC[C@H]1O[C@@H](n2cnc3c2N=CNC[C@H]3O)[C@H](O)[C@@H]1O` [(8R)-CF, Coformycin, reference compound], in data set [2], the Ki values result was “submicromolar”. In data set [3], this molecule displayed a Ki of more than 10 µM.
On to `CSC[C@H]1O[C@@H](n2cnc3c2N=CNC[C@H]3O)C[C@@H]1O` [(8R)-MT-2′d-CF, 5′-methylthio-2′-deoxycoformycin], for which the “inhibition of HpAFLDA activity” value in data set [3] (even at 10 μM) is listed as “did not inhibit”.
What is called IC50 is the midpoint of a concentration-inhibition curve. On to `CSC[C@H]1O[C@@H](n2cnc3c2N=CNC[C@H]3O)[C@H](O)[C@@H]1O` [(8R)-MTCF, 5′-methylthiocoformycin], for which the IC50 in data set [4] (read-out: IC50, H. pylori growth, liquid medium, 72 h, microaerophilic, 37 °C) worked out at 14 ± 1 µM. In addition, the “type of inhibition of HpAFLDA” value in data set [3] (second phase of inhibition after reaction for 30 min) is “slow-onset inhibitor”.
On to `O[C@@H]1CNC=Nc2c1ncn2[C@H]1C[C@H](O)[C@@H](CSc2ccccc2)O1` [(8R)-PhT-2′d-CF, 5′-phenylthio-2′-deoxycoformycin], for which, in [3], the “inhibition of HpAFLDA (in words)” value is “showed some inhibition”.
In the case of `CCCSC[C@H]1O[C@@H](n2cnc3c2N=CNC[C@H]3O)C[C@@H]1O` [(8R)-PrT-2′d-CF, 5′-propylthio-2′-deoxycoformycin], the “inhibition of HpAFLDA (in words)” value in [3] is given as “showed some inhibition”.
The term kcat denotes the maximal rate divided by the concentration of active sites. For the molecule `Nc1ncnc2c1ncn2[C@@H]1O[C@H](CCC(=O)c2cccc(C(=O)O)c2)[C@@H](O)[C@H]1O` [AFL, 6-Amino-6-deoxyfutalosine], the “hydrolysis by HpMTAN (in words)” value in [5] is “capable of catalyzing only AFL hydrolysis”. The “catalytic efficiencies for AFL deamination” value in data set [6] was 4.8 × 10^6 to 7.9 × 10^5 M^−1 s^−1. Moreover, the “effect of supplementation on cell growth” value in data set [7] (200 μM AFL in the growth medium, BTDIA used to stress MK biosynthesis) was “did not cause a significant impact on cell growth”. In data set [8] (25 μM AFL), the “conversion of the added metabolite by live H. pylori cells” value was “readily converted AFL to FL and adenine”. Further, the “fold difference of kcat/Km between AFL and adenosine” value in data set [9] stood at 26 fold. For the same molecule, the kcat in data set [9] (setting [15]) came to 0.62 s⁻¹.
Take `CCCCSC[C@H]1CN(Cc2c[nH]c3c(N)ncnc23)C[C@@H]1O` [BTDIA, BuT-DADMe-ImmA]: in data set [10] (BTDIA at 14 nM, p < 0.005), the “menaquinone-6 concentrations in lipid extracts” value is on record as “decreased significantly”. Moreover, in data set [10] (BTDIA at its half-maximal inhibitory concentration (14 nM)), the “cellular DHFL concentrations” value is “Significant decreases”.
Turning to `O=C(O)c1cccc(C(=O)CC[C@H]2O[C@@H](n3cnc4c(=O)[nH]cnc43)[C@H](O)[C@@H]2O)c1` [FL, futalosine], the “reversal of MTCF growth inhibition by supplementation” value in data set [4] (50 μM FL with 6-100 μM MTCF, 96 h) was “partially reversed the growth inhibition”. Moreover, in data set [5], the “hydrolysis by HpMTAN (in words)” value was “not FL hydrolysis”. The kcat in data set [5] (hydrolysis by HpMTAN, 50 mM HEPES pH 7.0) was less than 1e-05 s⁻¹. In [7] (FL 1 to 200 μM), the “effect of supplementation on cell growth” value is recorded as “did not affect cell growth”. Moreover, in data set [8] (25 μM FL), the “change of the FL concentration in live H. pylori cells” value is listed as “no significant changes” and the “hypoxanthine formation in live H. pylori cells” value is “no hypoxanthine was formed”.
Usually Km stands for the concentration of substrate that gives half-maximal velocity. On to `Nc1ncnc2c1ncn2[C@@H]1O[C@H](CSCC[C@H](N)C(=O)O)[C@@H](O)[C@H]1O` [SAH, S-adenosylhomocysteine], for which, in data set [9] (setting [15]), the Km worked out at 220 ± 50 µM and the kcat is 0.12 ± 0.02 s⁻¹.
Take `Nc1ncnc2c1ncn2[C@@H]1O[C@H](CO)[C@@H](O)[C@H]1O` [adenosine]: the “fold difference of kcat/Km between AFL and adenosine” value in data set [9] worked out at 26 fold.

B1: HpAFLDA (jhp0252) (Helicobacter pylori J99) (protein)
chain: MQEIIGASLVFLCNEKCEVLEDYGVVFDEKIVEIGDYHNLTLKYPHLKAQFFENSVLLPAFINAHTHFEFSNNKASFDYGSFSGWLGSVLNNGGAILENCQGAIQNAIMAQLKSGVGSVGAISNHLIEVNLLKESPLNAVVFLEFLGSSYSLEKLKAFEAKFKELKDLEDQKLKAALAVHAPYSVQKDMALSVIQLAKDSQSLLSTHFLESLEELEWVENSKGWFENFYQRFLKESNFTSLYEGANDYIDMFKDTHTLFVHNQFASLEALKRIKSQVKNAFLITCPFSNRLLSGKALDLERVREAGLSVSVATDGLSSNISLSLLDELRAFLLSHNMPLLELAKIALLGATRHGAKALALNNGEIETNKRADLSVFGFNEKFTKEQAILQFLLHAKEVERLFLGGKRVI
What is called kcat/Km is the turnover number divided by the Michaelis constant. Turning to B1, in [11], the Km stood at 170 ± 40 µM, the kcat turned out to be 0.44 ± 0.06 s⁻¹ and the kcat/Km was found to be 2600 M⁻¹ s⁻¹. For the same molecule, in data set [12], the Km stood at 9 ± 1 µM, the kcat is 0.62 ± 0.03 s⁻¹ and the kcat/Km is 68000 M⁻¹ s⁻¹. In data set [13], the kcat was 1.6 ± 0.3 s⁻¹ and the kcat/Km is 12000 M⁻¹ s⁻¹.

B2: HpMTAN (Helicobacter pylori J99) (protein)
chain: MQKIGILGAMREEITPILELFGVDFEEIPLGGNVFHKGVYHNKEIIVAYSKIGKVHSTLTTTSMILAFGVQKVLFSGVAGSLVKDLKINDLLVATQLVQHDVDLSAFDHPLGFIPESAIFIETSGSLNALAKKIANEQHIALKEGVIASGDQFVHSKERKEFLVSEFKASAVEMEGASVAFVCQKFGVPCCVLRSISDNADEKAGMSFDEFLEKSAHTSAKFLKSMVDEL
With B2, in data set [14], the Michaelis constant (Km) stood at 1.6 ± 0.3 µM, the kcat amounted to 0.022 ± 0.02 s⁻¹ and the kcat/Km was found to be 14000 M⁻¹ s⁻¹.
